Assay outcomes deposited in PubChem by several laboratories.
NR2E3 ag-1 – NR2E3 agonists in two-hybrid cells, primary screen, cell-based, luminescence, CHO-S, Gal4-NCOR/VP16-NR2E3; Photoreceptor-specific nuclear receptor (Homo sapiens), Q9Y5X4; luciferase; inhibition of corepressor binding, % at 3.98 µM; 360,000 compounds, 0.35% hits; AID 602229, 2012;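 active = inhibition above the mean of all tested compounds plus 3 SD, cut at about 70% in these data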;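 note: 0% = DMSO with NR2E3 transfected cells and 100% = cells lacking NR2E3 construct; higher means lower luciferase signal from less NR2E3 corepressor binding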
MC4R barr agon – MC4R agonists recruiting beta-arrestin, primary screen, cell-based, luminescence, agonist arm of biased-ligand search; U2OS MC4R beta-arrestin complementation; percent of melanotan II response, DMSO zero; activation, % at 8.9 µM; 360,000 compounds, 0.98% hits;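 active = activation above a per-plate cutoff, the mean activation of sample wells on that plate plus 3 SD, cut at about 8% in these data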
Target sequence (P32245 whole entry, looked up): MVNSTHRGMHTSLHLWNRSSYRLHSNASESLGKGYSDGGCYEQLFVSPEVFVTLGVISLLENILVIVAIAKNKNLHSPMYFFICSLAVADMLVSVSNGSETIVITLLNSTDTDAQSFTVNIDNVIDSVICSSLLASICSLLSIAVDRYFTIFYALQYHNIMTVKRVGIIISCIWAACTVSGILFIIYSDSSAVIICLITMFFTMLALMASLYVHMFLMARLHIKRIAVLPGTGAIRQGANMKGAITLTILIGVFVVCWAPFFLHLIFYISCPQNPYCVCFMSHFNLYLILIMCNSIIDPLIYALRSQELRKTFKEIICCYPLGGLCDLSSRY
NR2E3 ag-2 – inhibitors of NR2E3-RetCOR corepressor binding, primary screen, NR2E3 agonist project, biochemical, TR-FRET, GST-NR2E3, biotin-RetCOR; 320,000 compounds, 0.12% hits; Photoreceptor-specific nuclear receptor (Homo sapiens), Q9Y5X4; inhibition of corepressor binding, % at 4.78 µM; 1536-well;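 active = percent inhibition above the cutoff of mean plus 3 SD of all tested compounds, set per screening campaign, cut at about 20% in these data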;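 note: 0% = DMSO wells and 100% = biotin wells as full block of FRET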
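System: GST-tagged NR2E3 plus biotinylated RetCOR corepressor; Buffer or medium: pH 7.5 Tris-based buffer; Probe or stimulus: RetCOR corepressor, biotinylated, 7 nM; Doses: compound at 4.8 µM, single dose; Schedule: 5 h incubation at 4 °C; Technique: time-resolved FRET; Evaluation: percent inhibition of TR-FRET ratio; Replication: one well per compound, singlicate testing.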
PG9 binder – binders of HIV-1 gp120 antibody PG9, primary screen, biochemical, TR-FRET; HIV-1 gp120 / PG9 antibody interaction; TR-FRET gp120-PG9 antibody binding; inhibition, % at 6.7 µM; 360,000 compounds, 0.43% hits; AID 624416, 2012; in the data active = inhibition above about 8.5%
NR1D1 modulator – modulators of Rev-erb alpha DNA binding, primary screen, biochemical, FITC-DNA, fluorescence polarization, uHTS. Nuclear receptor subfamily 1 group D member 1 (Homo sapiens), P20393. Rev-erbα–FITC-DNA binding, 90 min. activity, % at 10 µM. 370,000 compounds, 0.79% hits;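 active = activity above about 14%, limit read from the data; passing the limit was not always enough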;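 note: 0% = DMSO wells with 35 nM protein and 100% = DMSO wells with 750 nM protein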
MC4R antagonist – MC4R antagonists of cAMP signaling, primary screen, cell-based, TR-FRET, antagonist arm of biased-ligand search | MC4R-expressing cells, MTII-stimulated cAMP, LANCE TR-FRET | inhibition, % at 6.5 µM | Melanocortin receptor 4 (Homo sapiens), P32245 | 360,000 compounds, 0.48% hits | AID 540295, 2011;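 active = inhibition above its plate's cutoff, the mean of tested wells on that plate plus 3 SD, cut at about 29% in these data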;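 note: 0% = Melanotan II alone and 100% = Melanotan II plus saturating MCL0020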
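material = U2OS cells stably expressing human melanocortin 4 receptor (MC4R) | also added = Melanotan II challenge | dosing = single nominal compound dose of 6.5 µM | detection = TR-FRET with Eu-cAMP and labeled anti-cAMP, 671 nm | replication = singlicate | timing = compound 30 min, challenge 1 h, detection 1 h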
cAMP nonselect – nonselective cAMP signaling inhibitors, parental cells, counter-screen for MC4R biased antagonist project, cell-based, TR-FRET, U2OS, forskolin, triplicate | shares compounds with MC4R antagonist | LANCE TR-FRET | inhibition, % at 6.5 µM | 1,600 compounds, 26% hits;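 active = mean inhibition over triplicates above the low-control well mean plus 3 SD, set per campaign, cut at about 13% in these data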;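 note: signal is single emission at 671 nm which falls as cellular cAMP rises; 0% = forskolin-stimulated wells and 100% = buffer without forskolin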
MC4R cAMP antag – MC4R cAMP antagonists, retest, confirmation, cell-based, TR-FRET; shares compounds with MC4R antagonist; MC4R-expressing cells, MTII-stimulated cAMP; inhibition, % at 6.5 µM; 1,600 compounds, 27% hits; AID 602195, 2012; in the data active = inhibition above about 29%;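 note: 0% = agonist stimulated wells alone and 100% = agonist stimulated wells plus saturating reference antagonist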
The depositor's hits bear a star; . = not tested or not shown. Sampled rows, rich in hits. Any-hit rate of the full collection: about 2.7%.

SMILES | NR2E3 ag-1 | MC4R barr agon | NR2E3 ag-2 | PG9 binder | NR1D1 modulator | MC4R antagonist | cAMP nonselect | MC4R cAMP antag
Cc1cc(S(=O)(=O)c2ccc(Cl)cc2)nc(S(=O)(=O)c2ccc(Cl)cc2)c1C#N | 35 | -4 | . | 3 | 0 | 39* | 29* | 28
O=C(CSc1nccc(=O)[nH]1)Nc1ccccc1Sc1ccccc1 | -9 | 1 | 0 | -1 | 1 | 31* | 0 | -12
COc1ccc(Cc2nc(C(=O)Nc3ccccc3)cs2)cc1 | -6 | -1 | 1 | -1 | 0 | 0 | . | .
O=C(NS(=O)(=O)Nc1ccccn1)c1c[nH]c2ccccc12 | -6 | -2 | -4 | -2 | 0 | 2 | . | .
O=C(Nc1nnc(Cc2c[nH]c3ccccc23)s1)c1ccc(Cl)cc1Cl | -66 | 5 | 4 | 0 | -1 | -8 | . | .
COc1ccc(OC)c(NC(=O)CCN2C(=O)c3cccc([N+](=O)[O-])c3C2=O)c1 | 15 | -1 | 3 | 0 | -3 | 41* | 13 | 27
COc1ccc(-c2c(C)[nH]n3c(=O)c(Cc4ccccc4)c(C)nc23)cc1OC | -12 | -3 | 5 | -1 | 1 | 31* | 2 | 7
Nc1nc(-c2ccccn2)nc(N)c1Cc1ccccc1F | 14 | -3 | -3 | -1 | 2 | 1 | . | .
FC(F)(F)c1cnc(Oc2cccc3ccccc23)c(Cl)c1 | -2 | 2 | -3 | 3 | 0 | 29* | -2 | -6
CC(C)(C)OC(=O)NCCCCCNC(=O)c1[nH]cnc1C(=O)Nc1cc(Br)ccc1F | 13 | 2 | . | 0 | 2 | 33* | 4 | 3
COc1ccc(S(=O)(=O)N[C@@H](C)C(=O)OCC(=O)Nc2cc3oc4ccccc4c3cc2OC)cc1 | -42 | 1 | 0 | -1 | -1 | 35* | 23* | 39*
C=C(C)C1CC=C(C)/C(=N/NC(=O)COc2ccc(C)cc2)C1 (centres undefined) | 2 | 1 | -2 | -1 | 1 | 17 | . | .
CCOC(=O)C1CCCN(S(=O)(=O)c2cnc(Cl)c(Br)c2)C1 (centres undefined) | -12 | -2 | -2 | 1 | 1 | 52* | 15* | 38*
O=C1NC[C@H](Cc2ccccc2)N(CCc2cc(C(F)(F)F)cc(C(F)(F)F)c2)C1=O | 1 | . | . | 1 | -7 | . | . | .
Nc1ncnc2c1ncn2[C@@H]1O[C@H](CO)[C@@H](O)[C@H]1O | 20 | -1 | 0 | 2 | -2 | 4 | . | .
C[C@@]12C(=O)N(Cc3ccccc3)CC(=O)N1[C@H]1c3ccccc3OC[C@@H]1[C@@H]2c1ccccc1 | 2 | 1 | -1 | 0 | 3 | 29* | 0 | 4
Cc1ccc(S(=O)(=O)c2nnn3c2nc(NC2CCN(Cc4ccccc4)CC2)c2ccccc23)cc1C | -12 | -3 | 0 | . | . | 4 | . | .
O=C(NCc1ccc2c(c1)OCO2)c1cc(-c2ccccc2Cl)on1 | -51 | 1 | -1 | -1 | 0 | 17 | . | .
CCOC(=O)c1c(NC(=O)COC(=O)CCNS(=O)(=O)c2ccccc2)sc(C(=O)NC)c1C | 14 | 0 | . | -2 | 6 | 31* | 5 | 5
COc1ccc(OC)c2[nH]c(=O)c(CCNS(=O)(=O)c3ccc(F)cc3)cc12 | -33 | 3 | 3 | 0 | 0 | 33* | 1 | -2
CC(C)N(c1ccccc1)c1ccc(NC(=O)COC(=O)CCN2C(=O)c3cccc([N+](=O)[O-])c3C2=O)cc1 | -4 | 7 | -2 | -2 | -1 | 36* | 13 | 21
Cc1ccccc1N(C(=O)Cc1ccsc1)C(C(=O)NC1CCCCC1)c1ccc(F)cc1 (centres undefined) | -9 | -1 | -1 | -2 | 7 | -2 | . | .
CC(C)C1C(c2ccccc2)N(C)C(c2ccccc2)CC1(O)c1ccccc1 (centres undefined) | 6 | 2 | 5 | -1 | 0 | 29* | 3 | 26
COc1ccc(C(CNC(=O)CSc2ccccc2F)N2CCOCC2)cc1 (centres undefined) | -30 | 0 | 2 | 1 | -2 | 3 | . | .
CC1CCC(NC(=O)c2cc3c(=O)n(C)c4ccccc4c3n2C)CC1 (centres undefined) | 17 | -1 | 3 | 0 | -2 | -3 | . | .
SMILES | NR2E3 ag-1 | MC4R barr agon | NR2E3 ag-2 | PG9 binder | NR1D1 modulator | MC4R antagonist | cAMP nonselect | MC4R cAMP antag
Cc1csc(CN(C)C(=O)CC2C(=O)NCCN2Cc2ccc(-c3ccccc3)cc2)n1 (centres undefined) | -7 | 1 | -1 | -3 | 1 | 29* | -2 | 3
COc1cc(C(=O)COC(=O)C2CCN(c3ccc(C(F)(F)F)cn3)CC2)ccc1OC(F)F | -4 | -1 | -4 | -1 | 6 | 0 | . | .
CCOc1ccc(OCC)c(NC(=O)CN(c2ccc(C)cc2)S(=O)(=O)c2c(C)noc2C)c1 | 10 | 0 | 1 | -1 | -1 | 32* | 1 | 9
CC(NC(=O)Cn1ncc(Cl)c(Cl)c1=O)C12CC3CC(CC(C3)C1)C2 (centres undefined) | 26 | -2 | 12 | . | . | 81* | 32* | 46*
COc1cc(S(=O)(=O)n2ccc(C)n2)ccc1Cl | -30 | 0 | 2 | -2 | 2 | 29* | 1 | -7
CC1Sc2ccc(S(=O)(=O)N3CCN(c4ccccc4)CC3)cc2NC1=O (centres undefined) | 42 | 6 | 2 | 0 | -1 | 3 | . | .
CSc1ccccc1OCc1cc(C(=O)NC(C)c2cnn(C)c2)no1 (centres undefined) | -78 | 1 | 5 | -1 | 1 | -5 | . | .
COc1ccc(NC(=O)CN(C)C(=O)c2ccc3c(c2)NC(=O)CS3)cc1 | -27 | -2 | 5 | -1 | -1 | 10 | . | .
CC(C)(C)c1ccc(OCCSc2nc3ccccc3n2CC(=O)O)cc1 | 15 | -1 | -1 | -2 | -3 | 34* | -2 | -4
CCN(CC)c1ccc(-c2sc(Nc3ccccc3)n[n+]2-c2ccc(F)cc2)cc1 | -46 | 4 | 7 | 6 | 6 | -1 | . | .
